Data: ChEMBL document CHEMBL5344453, “Selective Recognition of c-KIT 1 G-Quadruplex by Structural Tuning of Heteroaromatic Scaffolds and Side Chains” (ACS Med Chem Lett, 2024)

Assays:
Format in all cases: nucleic-acid assay
[1] = system: Quadruplex DNA; experiment: Stabilization of G-quadruplex c-MYC 5-FAM-TGGGGAGGGTGGGGAGGGTGGGGAAGG-TAMRA- 3 (unknown origin) assessed as change in melting temperature at 1 uM incubated for 1 hr in dark condition by FRET-based melting assay
Outline: (§1)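 FRET melting of dual-fluorophore-tagged oligonucleotides (200 nM) in 60 mM potassium cacodylate buffer, pH 7.4, with ligand at 1 μM; ΔTm taken against the ligand-free oligonucleotide Tm as control.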

[2] = system: Quadruplex DNA; experiment: Stabilization of G-quadruplex h-TELO 5-FAM-TTGGGTTAGGGTTAGGGTTAGGGA-TAMRA-3 (unknown origin) assessed as change in melting temperature at 1 uM incubated for 1 hr in dark condition by FRET-based melting assay; outline: as §1
[3] = system: Quadruplex DNA; experiment: Stabilization of G-quadruplex c-KIT2 5-FAM-GGGCGGGCGCGAGGGAGGGG-TAMRA-3 (unknown origin) assessed as change in melting temperature at 1 uM incubated for 1 hr in dark condition by FRET-based melting assay; outline: as §1
[4] = system: Quadruplex DNA; experiment: Stabilization of G-quadruplex BCL2 5-FAM-AGGGGCGGGCGCGGGAGGAAGGGGGCGGGAGCGGGGCTG-TAMRA-3 (unknown origin) assessed as change in melting temperature at 1 uM incubated for 1 hr in dark condition by FRET-based melting assay; outline: as §1
[5] = system: Quadruplex DNA; experiment: Stabilization of G-quadruplex VEGF 5-FAM-CGGGGCGGGCCGGGGGCGGGGT-TAMRA-3 (unknown origin) assessed as change in melting temperature at 1 uM incubated for 1 hr in dark condition by FRET-based melting assay; outline: as §1
[6] = system: Quadruplex DNA; experiment: Stabilization of G-quadruplex c-KIT1 5-FAM-GGGAGGGCGCTGGGAGGAGGG-TAMRA-3 (unknown origin) assessed as change in melting temperature at 1 uM incubated for 1 hr in dark condition by FRET-based melting assay; outline: as §1
[7] = system: Quadruplex DNA; experiment: Stabilization of calf thymus […] ds DNA 5-FAM-CAATCGGATCGAATTCGATCCGATTG-TAMRA-3 assessed as change in melting temperature at 1 uM incubated for 1 hr in dark condition by FRET-based melting assay; conditions: Bos taurus; outline: as §1

Row | Structure (SMILES) | ΔTm [1] [°C] | ΔTm [2] [°C] | ΔTm [3] [°C] | ΔTm [4] [°C] | ΔTm [5] [°C] | ΔTm [6] [°C] | ΔTm [7] [°C]
1 | CN(C)CCCn1cc(-c2ccc3[nH]c4ccccc4c3c2)nn1 | < 5.5 | < 5.5 | < 5.5 | < 5.5 | < 5.5 | < 5.5 | < 5.5
2 | O=C(Nc1ccc(-n2cc(-c3ccc4oc5ccccc5c4c3)nn2)cc1)C1CCCN1 (centres undefined) | < 6 | < 6 | < 6 | < 6 | < 6 | < 6 | < 6
3 | NCCn1cc(-c2ccc3oc4ccccc4c3c2)nn1 | < 6 | < 6 | < 6 | < 6 | < 6 | < 6 | < 6
4 | CN(C)CCCn1cc(-c2ccc3oc4ccccc4c3c2)nn1 | < 6 | < 6 | < 6 | < 6 | < 6 | < 6 | < 6
5 | NCCn1cc(-c2ccc3[nH]c4ccccc4c3c2)nn1 | < 5.5 | < 5.5 | < 5.5 | < 5.5 | < 5.5 | < 5.5 | < 5.5
6 | Nc1ccc(-n2cc(-c3ccc4oc5ccccc5c4c3)nn2)cc1 | < 6 | < 6 | < 6 | < 6 | < 6 | < 6 | < 6
7 | Nc1nc(CC(=O)Nc2nc(CC(=O)NCCCn3cc(-c4ccc5oc6ccccc6c5c4)nn3)cs2)cs1 | < 6 | < 6 | < 6 | < 6 | < 6 | < 6 | < 6
8 | Nc1nc(CC(=O)Nc2nc(CC(=O)NCCCn3cc(-c4ccc5[nH]c6ccccc6c5c4)nn3)cs2)cs1 | < 5.5 | < 5.5 | < 5.5 | < 5.5 | < 5.5 | < 5.5 | < 5.5

Further lines, results first:

Row | ΔTm [1] [°C] | ΔTm [2] [°C] | ΔTm [3] [°C] | ΔTm [4] [°C] | ΔTm [5] [°C] | ΔTm [6] [°C] | ΔTm [7] [°C] | Structure (SMILES)
9 | < 5.5 | < 5.5 | < 5.5 | < 5.5 | < 5.5 | < 5.5 | < 5.5 | NCCCCC(N)C(=O)Nc1ccc(-n2cc(-c3ccc4[nH]c5ccccc5c4c3)nn2)cc1 (centres undefined)
10 | < 6 | < 6 | < 6 | < 6 | < 6 | < 6 | < 6 | NCCCCC(N)C(=O)Nc1ccc(-n2cc(-c3ccc4oc5ccccc5c4c3)nn2)cc1 (centres undefined)
11 | < 5.5 | < 5.5 | < 5.5 | < 5.5 | < 5.5 | < 5.5 | < 5.5 | Nc1ccc(-n2cc(-c3ccc4[nH]c5ccccc5c4c3)nn2)cc1
12 | < 5.5 | < 5.5 | < 5.5 | < 5.5 | < 5.5 | < 5.5 | < 5.5 | O=C(Nc1ccc(-n2cc(-c3ccc4[nH]c5ccccc5c4c3)nn2)cc1)C1CCCN1 (centres undefined)
